The test system of series [1] is FOXM1 target gene transcripts in MCF-7 cells. The series can be described thus: RNA-seq differential expression in MCF-7 cells. The series is classed as cell-based, human. Conditions: 6 h. In short, it runs like this: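 MCF-7 cells were treated for 3, 6 or 9 h, in three replicates per time point, against 0 h controls. TruSeq libraries gave 100-nt single-end reads, which were adapter/quality trimmed, aligned to hg19 and counted per gene. Differential expression used the edgeR exact test with library-size (CPM) normalization, and FDR < 0.01 counted as significant.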

The subject of series [2] is PEO-1 ovarian cancer cells. Description: Cell viability assay, PEO-1 cells. The series is classed as cell-based. Conditions: Homo sapiens, PEO1, 72 h. In a few lines: (§1)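 Cell lines came from ECACC. MCF-7 and MDA-MB-231 were grown in DMEM + 10% FBS, and PEO-1 in RPMI + 10% FBS. Cells were exposed to test compound for 72 h. GI50 is the concentration giving 50% growth inhibition.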

Series [3] has as its system CDC25B expression in PEO-1 cells. Description: CDC25B expression in PEO-1 cells. The series is classed as cell-based, human. The settings on record: 3 h treatment. In a few lines:
(§2)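 MDA-MB-231 (DMEM + 10% FBS) or PEO-1 (RPMI + 10% FBS) cells were exposed to test compound for 3 h. CDC25B transcript was measured by qRT-PCR with commercial gene-specific primer sets, with ACTB and YWHAZ primer sets also run.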

Series [4] relates to MCF-7 breast cancer cells. Description: 72 h growth inhibition in MCF-7 cells. Conditions: Homo sapiens, MCF7, 72 h, read-out: GI50 (50% growth inhibition). The series is classed as cell-based. In a few lines:
as §1

Series [5] has as its system FOXM1 in MCF-7 cells. Description: Western blot of total lysate and chromatin fraction of treated MCF-7 cells. The series is classed as cell-based, human. The settings on record: 6 h, 20 μM. In a few lines: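 MCF-7 cells were treated 6 h with test compound or DMSO. Whole-cell RIPA lysates and isolated chromatin pellets (sonicated in Laemmli buffer) ran on 8–16% Tris-glycine gels. Blots were probed overnight at 4°C with anti-FOXM1 (1:1000), actin (1:5000) or histone H3 (1:10000), then with IR-dye secondaries. FOXM1 was quantified relative to actin (lysate) or H3 (chromatin).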
In general terms: In western blotting, separated proteins are transferred to a membrane and probed.

Series [6] has as its system genes with FOXM1 promoter occupancy (ENCODE ChIP-seq, MCF-7). The series is classed as cell-based, human. Conditions: ENCODE ChIP-seq datasets. In a few lines: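 Differentially expressed genes at 3 h were defined as FDR < 0.01 and logFC > 0.3 […]. ENCODE FOX-family ChIP-seq peaks (MACS) shared by both duplicates were mapped to promoters (−2000 to +100 bp of TSS). Proportions were compared by chi-squared test. Temporal clusters came from fuzzy c-means (9 clusters, fuzzification 1.35) on 1552 genes with abs(logFC) > 0.75.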

Series [7] deals with MDA-MB-231 ER-negative breast cancer cells. The series can be described thus: Cell viability assay, MDA-MB-231 cells. The settings on record: Homo sapiens, MDA-MB-231, 72 h. The series is classed as cell-based. In short, it runs like this: as §1
Series [8] concerns FOXM1 occupancy at CCNB1 and CDC25B gene promoters. The series can be described thus: FOXM1 ChIP followed by qRT-PCR in MCF-7 cells. The series is classed as cell-based, human. The settings on record: 6 h treatment. In short, it runs like this:
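MCF-7 cells at 70% confluence were treated 6 h with test compound or DMSO. Cells were crosslinked with 1% formaldehyde 10 min at RT, quenched with glycine, lysed and sonicated. Immunoprecipitation used 3 μg rabbit polyclonal anti-FOXM1 on protein-A beads overnight, with elution at 65°C for 16 h. SYBR qPCR (40 cycles) amplified CDC25B and CCNB1 promoters. Enrichment was normalized to a cyclin D1 intergenic control region.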

Series [9] deals with 20S proteasome. Description: 20S proteasome activity assay. The settings on record: 10 μM inhibitor, 37°C, 90 m. The series is classed as biochemical. In a few lines:
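Recombinant 20S proteasome with an AMC-linked peptide substrate that fluoresces on cleavage. Substrate dilution of 1:200 was chosen from an AMC standard curve. Test compound at 10 μM or DMSO control was mixed with enzyme and substrate and incubated 90 min at 37°C. Fluorescence was read at 380/460 nm and normalized to DMSO, with MG-132 as reference inhibitor.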

Series [10] has as its target T1, FOXM1 DBD-DNA interaction (Homo sapiens, UniProt Q08050).
T1 sequence (Q08050 222-360): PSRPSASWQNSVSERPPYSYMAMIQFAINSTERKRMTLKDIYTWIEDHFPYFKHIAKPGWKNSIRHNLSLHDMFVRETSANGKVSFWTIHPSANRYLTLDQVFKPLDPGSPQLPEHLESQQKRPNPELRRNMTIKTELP
Description: EMSA displacement of FOXM1 DBD-DNA interaction. The series is classed as binding. In a few lines: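 The DNA-binding domain of human FOXM1c was expressed as a GST fusion in E. coli BL21(DE3), induced with 1 mM IPTG at 18°C overnight. DBD (750 nM final) was preincubated with test compound 1.5 h at RT. FAM-labelled 16-bp consensus dsDNA (15 nM final) was added for 15 min. Samples ran on 6% retardation gels and were imaged by fluorescence.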

The test system of series [11] is CDC25B expression in MDA-MB-231 cells. Description: CDC25B expression in MDA-MB-231 cells. The series is classed as cell-based, human. Conditions: 3 h treatment. In a few lines:
as §2

Series [12] concerns the target T2, FOXM1 DBD (GST fusion) (Homo sapiens, UniProt Q08050 222-360).
T2 sequence: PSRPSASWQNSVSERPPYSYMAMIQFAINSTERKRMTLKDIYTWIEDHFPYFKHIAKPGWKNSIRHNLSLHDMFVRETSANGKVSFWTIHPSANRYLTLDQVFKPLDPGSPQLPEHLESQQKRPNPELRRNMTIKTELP
Description: competition.

Series [13] deals with T3, FOXM1 full length (FOXM1c, GST fusion) (Homo sapiens, UniProt Q08050 1-763).
T3 sequence: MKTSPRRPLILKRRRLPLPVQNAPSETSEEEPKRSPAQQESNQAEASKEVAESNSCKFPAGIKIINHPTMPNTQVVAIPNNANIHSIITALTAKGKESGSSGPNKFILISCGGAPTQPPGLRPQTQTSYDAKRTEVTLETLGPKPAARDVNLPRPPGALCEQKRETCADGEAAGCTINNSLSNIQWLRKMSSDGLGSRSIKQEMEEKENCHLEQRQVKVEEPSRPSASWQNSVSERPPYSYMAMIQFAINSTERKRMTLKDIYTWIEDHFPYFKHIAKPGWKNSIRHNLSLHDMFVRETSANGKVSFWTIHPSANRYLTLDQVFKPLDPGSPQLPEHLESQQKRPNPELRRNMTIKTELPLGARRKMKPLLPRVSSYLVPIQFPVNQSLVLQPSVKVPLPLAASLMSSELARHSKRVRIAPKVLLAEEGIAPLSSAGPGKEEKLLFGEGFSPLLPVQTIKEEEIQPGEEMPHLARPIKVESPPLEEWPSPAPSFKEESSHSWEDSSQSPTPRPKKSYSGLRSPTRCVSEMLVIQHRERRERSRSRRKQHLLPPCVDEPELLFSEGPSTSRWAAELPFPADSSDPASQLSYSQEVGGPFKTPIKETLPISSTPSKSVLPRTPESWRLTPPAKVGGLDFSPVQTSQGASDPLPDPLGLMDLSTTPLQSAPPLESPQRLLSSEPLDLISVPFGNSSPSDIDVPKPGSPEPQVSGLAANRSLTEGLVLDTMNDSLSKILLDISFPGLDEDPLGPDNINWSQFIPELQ
The series can be described thus: fluorescence polarization. (In fluorescence polarisation assays a small probe gives low polarisation when free and higher when bound to something large.)

Series [14] concerns the target T2, FOXM1 DBD (GST fusion). The series can be described thus: fluorescence polarization.
In series [15] the target is T2, FOXM1 DBD (GST fusion). Description: fluorescence polarization. The source holds these as a separate data set.
Series [16] addresses T2, FOXM1 DBD (GST fusion). The series can be described thus: EMSA. A general note: A gel shift assay detects complexes by their altered migration in electrophoresis.

The text below walks through data of publication PMC4258842 (Nature communications, 2014).

“Also recorded” adds a separate entry of the source.

Usually GI50 stands for the concentration giving 50% growth inhibition. By IC50 is commonly meant the concentration that gives 50% inhibition. With `Nc1c(C(=O)Nc2ccc(F)cc2)sc2nc(-c3cccs3)cc(C(F)(F)F)c12` [FDI-6, 3-amino-N-(4-fluorophenyl)-6-(thiophen-2-yl)-4-(trifluoromethyl)thieno[2,3-b]pyridine-2-carboxamide], in [1], the AURKA transcript change was −0.83 log2 fold change, the CCNA2 transcript change is −0.65 log2 fold change, the CCNB1 transcript change is listed as −0.86 log2 fold change and the CDKN3 transcript change was −0.739 log2 fold change. Further, in series [1], the CENPA transcript change is on record as −0.61 log2 fold change, the KIF20A transcript change is listed as −1.22 log2 fold change, the NEK2 transcript change was −0.86 log2 fold change and the PLK1 transcript change was −0.92 log2 fold change. The molecule further showed a GI50 in series [2] of 18100 nM. For the same molecule, the CDC25B expression entry in series [3] is recorded as “down-regulates”. Also, the 50% growth inhibitory concentration (GI50) in [4] was 18000 ± 3000 nM. For the same molecule, in series [5] (MCF-7 cells, normalized to Histone H3), the “decrease of chromatin bound FOXM1” value was roughly 50%. Further, in series [5] (MCF-7 total lysate, normalized to Actin), the “overall amount of FOXM1 protein” value was “unaffected”. Also, the “enrichment of differentially expressed genes for promoter occupancy of other FOX transcription factors (FOXA1, FOXA2, FOXP2)” value in series [6] is on record as “did not show enrichment”. In addition, it took 21800 nM to inhibit growth in series [7] by half (GI50). Besides, in [8], the “change in FOXM1 occupancy at CCNB1 gene promoter” value is −0.68 log2 fold and the “change in FOXM1 occupancy at CDC25B gene promoter” value was −0.64 log2 fold. The “inhibition of the 20S proteasome” value in [9] was “did not inhibit; also recorded: inactive”. Further, the IC50 in [10] was 22500 ± 12300 nM. Further, in series [11], the CDC25B expression result is given as “down-regulates”.

Consider `C=C(NC(=O)C(=C)NC(=O)c1csc(C2=N[C@@H]3c4csc(n4)[C@H]4NC(=O)c5csc(n5)[C@H]([C@](C)(O)[C@@H](C)O)NC(=O)[C@H]5CSC(=N5)/C(=C/C)NC(=O)[C@H]([C@@H](C)O)NC(=O)c5csc(n5)[C@]3(CC2)NC(=O)[C@H](C)NC(=O)C(=C)NC(=O)[C@H](C)NC(=O)[C@H]([C@@H](C)CC)N[C@@H]2C=Cc3c([C@H](C)O)cc(nc3[C@H]2O)C(=O)O[C@@H]4C)n1)C(N)=O` [thiostrepton, reference compound], for which the GI50 in [4] was 2700 nM. The same molecule registered an IC50 in series [10] of 45000 ± 16400 nM.

B1: unlabeled FOXM1 consensus DNA, 16 bp (dsDNA)
DNA 1: AAACAAACAAACAATC
DNA 2: GATTGTTTGTTTGTTT
In the case of B1, the IC50 in series [12] was found to be 57 ± 5 nM.

B2: FOXM1 consensus DNA probe, 16 bp (dsDNA)
DNA 1: AAACAAACAAACAATC
DNA 2: GATTGTTTGTTTGTTT
The Kd is the free concentration of one partner at which half of the binding sites on the other are occupied at equilibrium, for simple one-to-one binding. A high value points to lower affinity. With B2, the Kd in [13] was determined as 300 ± 64 nM; in [14], 224 ± 30 nM; in [15], 158 nM; in [16], 301 ± 21 nM.
